This passage reports inhibition results from ChEMBL document CHEMBL4330096, “Discovery of potent and selective 5-azaindazole inhibitors of leucine-rich repeat kinase 2 (LRRK2) - Part 1” (Bioorg Med Chem Lett, 2019).

The inhibition is the drop in the measured response relative to a control, in per cent.

For experiment [1], the target named is Insulin-like growth factor 1 receptor (Homo sapiens) (UniProt P08069). Briefly: Inhibition of IGF1R (unknown origin) at 1 uM relative to control. In short, it runs like this:
(§1)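 Single-point screen of each compound against a panel of 59 protein kinases, at 1 or 10 μM. The panel data are also summarised as a rescaled geometric mean selectivity score.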

Experiment [2] concerns the target Homeodomain-interacting protein kinase 2 (Homo sapiens) (UniProt Q9H2X6). Briefly: Inhibition of HIPK2 (unknown origin) at 1 uM relative to control. Put shortly: as §1
For experiment [3], the target named is Casein kinase I (Homo sapiens) (UniProt Q9HCP0+P78368+P48730+P49674+P48729). Briefly: Inhibition of CK1 (unknown origin) at 1 uM relative to control. It counts as protein assay. Put shortly:
as §1

Experiment [4] has as its target T1, Inhibitor of nuclear factor kappa-B kinase subunit beta (Homo sapiens) (UniProt O14920).
T1 sequence (whole entry): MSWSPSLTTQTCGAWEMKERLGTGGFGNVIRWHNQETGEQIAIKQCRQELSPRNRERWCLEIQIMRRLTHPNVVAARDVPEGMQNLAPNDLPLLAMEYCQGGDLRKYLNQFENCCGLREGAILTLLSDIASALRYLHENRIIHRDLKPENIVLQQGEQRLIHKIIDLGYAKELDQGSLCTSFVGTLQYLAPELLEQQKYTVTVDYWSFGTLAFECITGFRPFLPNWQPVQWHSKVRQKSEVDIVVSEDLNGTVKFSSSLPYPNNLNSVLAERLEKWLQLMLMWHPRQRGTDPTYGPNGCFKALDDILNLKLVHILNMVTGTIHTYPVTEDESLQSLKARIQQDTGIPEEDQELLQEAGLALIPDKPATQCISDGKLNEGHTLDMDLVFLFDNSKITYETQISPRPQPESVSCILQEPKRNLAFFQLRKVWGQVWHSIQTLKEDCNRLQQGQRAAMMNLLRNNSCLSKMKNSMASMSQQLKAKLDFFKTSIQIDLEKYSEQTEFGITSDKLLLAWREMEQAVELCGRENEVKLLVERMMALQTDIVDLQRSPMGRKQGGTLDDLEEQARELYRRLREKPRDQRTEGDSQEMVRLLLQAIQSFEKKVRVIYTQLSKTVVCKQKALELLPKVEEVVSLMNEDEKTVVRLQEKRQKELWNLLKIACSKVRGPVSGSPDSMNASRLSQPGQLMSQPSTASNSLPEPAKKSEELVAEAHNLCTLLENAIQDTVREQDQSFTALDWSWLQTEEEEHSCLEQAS
Briefly: Inhibition of IKKb (unknown origin) at 1 uM relative to control. In short, it runs like this: as §1

Experiment [5] concerns the target T2, Serine/threonine-protein kinase D1 (Homo sapiens) (UniProt Q15139).
T2 sequence (whole entry): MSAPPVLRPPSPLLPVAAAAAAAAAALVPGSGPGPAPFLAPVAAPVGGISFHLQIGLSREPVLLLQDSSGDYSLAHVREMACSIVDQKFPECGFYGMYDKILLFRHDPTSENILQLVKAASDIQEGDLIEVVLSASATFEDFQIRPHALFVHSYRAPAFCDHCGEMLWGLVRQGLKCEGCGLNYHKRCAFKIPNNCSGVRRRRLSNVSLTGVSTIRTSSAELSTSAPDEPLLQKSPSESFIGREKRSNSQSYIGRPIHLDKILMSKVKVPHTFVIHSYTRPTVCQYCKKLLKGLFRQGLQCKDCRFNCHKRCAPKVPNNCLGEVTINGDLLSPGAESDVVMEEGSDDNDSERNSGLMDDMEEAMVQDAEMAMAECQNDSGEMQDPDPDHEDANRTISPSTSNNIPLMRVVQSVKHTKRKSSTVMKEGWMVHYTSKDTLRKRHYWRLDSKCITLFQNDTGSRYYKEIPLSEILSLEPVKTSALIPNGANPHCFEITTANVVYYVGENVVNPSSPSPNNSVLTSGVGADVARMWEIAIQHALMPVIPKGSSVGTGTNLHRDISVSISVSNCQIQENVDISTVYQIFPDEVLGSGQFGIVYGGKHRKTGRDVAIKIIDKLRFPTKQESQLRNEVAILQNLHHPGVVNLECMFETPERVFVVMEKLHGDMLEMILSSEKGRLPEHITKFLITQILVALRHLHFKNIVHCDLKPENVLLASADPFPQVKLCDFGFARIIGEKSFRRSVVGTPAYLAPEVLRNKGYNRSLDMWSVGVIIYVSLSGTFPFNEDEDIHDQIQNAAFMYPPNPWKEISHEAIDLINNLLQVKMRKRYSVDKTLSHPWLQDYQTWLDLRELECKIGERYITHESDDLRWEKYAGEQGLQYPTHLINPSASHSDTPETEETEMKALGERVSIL
Briefly: Inhibition of PKD1 (unknown origin) at 1 uM relative to control. In short, it runs like this: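 Single-concentration screen of each compound against a 59-protein-kinase panel, run at 10 µM or 1 µM. Activity relative to control is shown as a heat map across the panel.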

The target in experiment [6] is Mitogen-activated protein kinase 14 (Homo sapiens) (UniProt Q16539). Briefly: Inhibition of p38a MAPK (unknown origin) at 1 uM relative to control. Put shortly: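 Single-concentration screen across a panel of 59 protein kinases, with each compound tested at one fixed concentration. The read-out is residual kinase activity relative to control. Panel results are also condensed into a rescaled geometric mean (RGM) selectivity score.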
Mitogen-activated protein kinase 14 (Homo sapiens), sequence (Q16539 whole entry): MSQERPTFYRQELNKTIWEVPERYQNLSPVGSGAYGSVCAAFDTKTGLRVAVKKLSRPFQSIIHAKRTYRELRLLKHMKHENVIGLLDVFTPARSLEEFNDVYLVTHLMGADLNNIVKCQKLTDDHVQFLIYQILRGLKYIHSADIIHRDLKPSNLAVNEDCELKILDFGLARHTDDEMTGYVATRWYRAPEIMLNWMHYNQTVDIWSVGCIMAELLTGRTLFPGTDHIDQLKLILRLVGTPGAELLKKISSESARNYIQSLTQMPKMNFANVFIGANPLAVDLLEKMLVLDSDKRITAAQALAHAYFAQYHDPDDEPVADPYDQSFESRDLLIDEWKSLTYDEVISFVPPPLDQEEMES

For experiment [7], the target named is T3, Eukaryotic elongation factor 2 kinase (Homo sapiens) (UniProt O00418).
T3 sequence (whole entry): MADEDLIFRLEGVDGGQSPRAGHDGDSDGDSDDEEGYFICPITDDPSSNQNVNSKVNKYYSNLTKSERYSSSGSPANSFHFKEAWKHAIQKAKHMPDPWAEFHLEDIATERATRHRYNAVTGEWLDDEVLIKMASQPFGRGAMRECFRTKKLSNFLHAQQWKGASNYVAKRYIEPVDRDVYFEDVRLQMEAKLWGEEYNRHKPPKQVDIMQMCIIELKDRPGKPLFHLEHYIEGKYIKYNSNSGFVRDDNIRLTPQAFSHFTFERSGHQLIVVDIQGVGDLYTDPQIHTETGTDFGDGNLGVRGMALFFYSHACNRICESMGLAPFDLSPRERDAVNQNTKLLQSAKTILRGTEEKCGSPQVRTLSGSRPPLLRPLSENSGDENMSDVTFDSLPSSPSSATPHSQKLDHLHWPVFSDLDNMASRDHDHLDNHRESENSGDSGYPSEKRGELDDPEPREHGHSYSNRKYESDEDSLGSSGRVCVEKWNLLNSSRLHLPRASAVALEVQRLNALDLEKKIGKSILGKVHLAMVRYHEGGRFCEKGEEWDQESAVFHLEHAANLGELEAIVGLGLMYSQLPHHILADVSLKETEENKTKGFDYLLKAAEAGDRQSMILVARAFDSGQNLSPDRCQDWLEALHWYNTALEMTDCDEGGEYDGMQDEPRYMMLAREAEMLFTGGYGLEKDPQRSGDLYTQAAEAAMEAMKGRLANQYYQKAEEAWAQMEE
Briefly: Inhibition of EF2K (unknown origin) at 1 uM relative to control. Put shortly: as §1

Experiment [8] deals with Calcium/calmodulin-dependent protein kinase type 1 (Homo sapiens) (UniProt Q14012). Briefly: Inhibition of CAMK1 (unknown origin) at 1 uM relative to control. In short, it runs like this: as §1
Calcium/calmodulin-dependent protein kinase type 1 (Homo sapiens), sequence (Q14012 whole entry, looked up): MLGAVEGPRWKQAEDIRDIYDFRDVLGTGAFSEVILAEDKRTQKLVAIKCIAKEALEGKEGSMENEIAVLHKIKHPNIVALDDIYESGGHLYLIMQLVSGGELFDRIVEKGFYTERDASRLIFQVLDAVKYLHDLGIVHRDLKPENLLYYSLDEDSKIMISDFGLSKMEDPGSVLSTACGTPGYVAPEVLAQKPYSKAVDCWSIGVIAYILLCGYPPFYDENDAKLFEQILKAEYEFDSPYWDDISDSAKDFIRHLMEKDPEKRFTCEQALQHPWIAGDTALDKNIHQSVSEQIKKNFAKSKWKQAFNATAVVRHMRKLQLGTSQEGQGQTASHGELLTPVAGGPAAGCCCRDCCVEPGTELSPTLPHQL

Homeodomain-interacting protein kinase 2 (Homo sapiens), sequence (Q9H2X6 whole entry, looked up): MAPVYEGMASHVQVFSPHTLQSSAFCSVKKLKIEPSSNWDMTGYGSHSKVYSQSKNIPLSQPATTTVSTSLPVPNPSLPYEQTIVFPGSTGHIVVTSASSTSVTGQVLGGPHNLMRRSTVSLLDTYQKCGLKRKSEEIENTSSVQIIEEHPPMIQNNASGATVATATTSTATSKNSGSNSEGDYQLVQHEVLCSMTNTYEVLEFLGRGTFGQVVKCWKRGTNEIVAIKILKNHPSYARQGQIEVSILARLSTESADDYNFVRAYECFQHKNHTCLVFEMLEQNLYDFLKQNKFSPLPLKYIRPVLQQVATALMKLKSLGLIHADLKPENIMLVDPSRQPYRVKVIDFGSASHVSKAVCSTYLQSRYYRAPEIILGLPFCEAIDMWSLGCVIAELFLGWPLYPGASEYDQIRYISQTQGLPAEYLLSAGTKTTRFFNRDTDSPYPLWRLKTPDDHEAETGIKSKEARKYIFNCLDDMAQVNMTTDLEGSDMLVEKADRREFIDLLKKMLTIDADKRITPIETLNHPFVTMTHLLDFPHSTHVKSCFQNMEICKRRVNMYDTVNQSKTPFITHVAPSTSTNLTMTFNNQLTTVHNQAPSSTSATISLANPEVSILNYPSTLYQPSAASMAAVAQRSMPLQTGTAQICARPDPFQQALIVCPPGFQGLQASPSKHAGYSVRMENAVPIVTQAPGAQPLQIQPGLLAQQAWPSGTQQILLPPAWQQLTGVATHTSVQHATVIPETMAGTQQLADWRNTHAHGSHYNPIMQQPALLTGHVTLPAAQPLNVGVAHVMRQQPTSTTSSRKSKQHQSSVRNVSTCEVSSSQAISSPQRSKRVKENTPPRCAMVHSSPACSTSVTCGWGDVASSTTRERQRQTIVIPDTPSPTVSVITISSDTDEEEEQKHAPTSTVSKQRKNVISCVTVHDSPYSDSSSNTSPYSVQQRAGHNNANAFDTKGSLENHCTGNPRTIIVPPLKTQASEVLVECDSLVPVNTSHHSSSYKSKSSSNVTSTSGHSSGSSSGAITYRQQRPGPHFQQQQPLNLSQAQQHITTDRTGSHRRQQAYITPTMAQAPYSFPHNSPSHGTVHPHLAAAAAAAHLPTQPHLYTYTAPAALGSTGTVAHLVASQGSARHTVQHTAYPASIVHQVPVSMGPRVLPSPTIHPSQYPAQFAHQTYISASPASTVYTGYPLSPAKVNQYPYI
Insulin-like growth factor 1 receptor (Homo sapiens), sequence (P08069 31-736 limits assumed): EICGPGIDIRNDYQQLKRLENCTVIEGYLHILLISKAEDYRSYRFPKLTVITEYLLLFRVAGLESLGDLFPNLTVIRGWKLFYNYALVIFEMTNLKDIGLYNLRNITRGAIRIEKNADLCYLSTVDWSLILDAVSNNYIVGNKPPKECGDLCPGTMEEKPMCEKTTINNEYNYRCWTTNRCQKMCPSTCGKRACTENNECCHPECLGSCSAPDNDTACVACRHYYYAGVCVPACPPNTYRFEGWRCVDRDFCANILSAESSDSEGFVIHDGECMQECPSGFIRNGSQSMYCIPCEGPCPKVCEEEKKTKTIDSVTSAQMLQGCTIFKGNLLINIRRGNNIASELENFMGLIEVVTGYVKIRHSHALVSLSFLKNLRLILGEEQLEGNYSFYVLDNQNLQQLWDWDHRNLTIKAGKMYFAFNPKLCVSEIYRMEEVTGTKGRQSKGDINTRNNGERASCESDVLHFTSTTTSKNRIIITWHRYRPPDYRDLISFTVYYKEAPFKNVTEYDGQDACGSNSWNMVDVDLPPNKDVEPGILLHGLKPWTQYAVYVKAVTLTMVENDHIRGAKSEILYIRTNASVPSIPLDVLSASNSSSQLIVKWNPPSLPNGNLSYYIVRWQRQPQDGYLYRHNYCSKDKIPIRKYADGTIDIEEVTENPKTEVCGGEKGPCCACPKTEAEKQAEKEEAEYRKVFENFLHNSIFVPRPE
Insulin-like growth factor 1 receptor (Homo sapiens), sequence (P08069 741-1367 limits assumed): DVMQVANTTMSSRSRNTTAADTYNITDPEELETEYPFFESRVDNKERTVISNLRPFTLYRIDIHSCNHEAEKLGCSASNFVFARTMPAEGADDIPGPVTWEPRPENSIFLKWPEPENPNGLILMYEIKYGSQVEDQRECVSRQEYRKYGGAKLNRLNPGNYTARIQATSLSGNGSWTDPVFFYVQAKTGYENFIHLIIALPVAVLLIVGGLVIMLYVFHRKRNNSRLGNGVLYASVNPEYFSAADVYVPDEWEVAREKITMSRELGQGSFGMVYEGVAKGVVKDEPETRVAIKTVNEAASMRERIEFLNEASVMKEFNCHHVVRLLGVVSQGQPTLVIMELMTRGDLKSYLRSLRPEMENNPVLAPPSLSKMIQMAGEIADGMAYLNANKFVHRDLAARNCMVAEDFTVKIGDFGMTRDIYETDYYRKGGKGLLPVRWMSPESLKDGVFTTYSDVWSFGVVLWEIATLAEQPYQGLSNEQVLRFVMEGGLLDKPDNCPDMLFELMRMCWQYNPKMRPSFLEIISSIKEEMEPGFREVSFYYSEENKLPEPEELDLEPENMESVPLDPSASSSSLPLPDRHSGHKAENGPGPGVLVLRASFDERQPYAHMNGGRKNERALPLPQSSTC

`c1cc(-c2n[nH]c3ccnc(OC4CCOCC4)c23)cc(N2CCOCC2)n1`: the inhibition in experiment [1] is 11%; in experiment [2], 6%; in experiment [3], 0%; in experiment [4] it was 0%; in experiment [5] it was 7%; in experiment [6] it was 0%. Also, the inhibition amounted to 9% in experiment [7] and 7% in experiment [8].

`CC(C)n1cc(-c2n[nH]c3ccnc(OC4CCOCC4)c23)cn1`: the inhibition was determined as 40% in experiment [1]; 9% in experiment [2]; 0% in experiment [3]; 3% in experiment [4]; 41% in experiment [5]; 0% in experiment [6]. Moreover, the figures for the inhibition in experiment [7] and in experiment [8] were 0% and 36%, respectively.
